Measured values as given in ChEMBL document CHEMBL5257020, “Discovery of a 9-mer Cationic Peptide (LTX-315) as a Potential First in Class Oncolytic Peptide” (J Med Chem, 2016).
Where a SMILES comes first, the peptide text is derived from it. [ ]: non-standard residue; d: D form. ξ: configuration not given here. Bip = N[C@@H](Cc1ccc(-c2ccccc2)cc1)C(=O)O; ξBip = NC(Cc1ccc(-c2ccccc2)cc1)C(=O)O; ξDip = NC(C(=O)O)C(c1ccccc1)c1ccccc1

What was measured:
PANC-1 = test: Cytotoxicity against human PANC-1 cells assessed as inhibition of cell proliferation incubated for 4 hrs by MTS assay; type: functional, cell-based; settings: PANC-1, 4 h
Outline: (§1)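 Cells grown in RPMI-1640 with 2 mM L-glutamine and 10% FBS, plated, then held 24 h at 37 °C. Adherent lines washed once in FBS-free medium. Cells exposed 4 h at 37 °C, 5% CO2 in FBS-free medium to 10 concentrations (1/4 steps, 400 μM top). 1% Triton X-100 served as positive control. MTS/PMS added for 2 h, then OD 490 nm read. IC50 from semilog curves; three independent experiments, quadruplicate wells.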

SK-N-AS = test: Cytotoxicity against human SK-N-AS cells assessed as inhibition of cell proliferation incubated for 4 hrs by MTS assay; type: functional, cell-based; outline: as §1
SH-SY5Y = test: Cytotoxicity against human SH-SY5Y cells assessed as inhibition of cell proliferation incubated for 4 hrs by MTS assay; type: functional, cell-based; outline: as §1
NAMALVA = test: Cytotoxicity against human NAMALVA cells assessed as inhibition of cell proliferation incubated for 4 hrs by MTS assay; type: functional, cell-based; outline: as §1
SK-MEL-2 = test: Cytotoxicity against human SK-MEL-2 cells assessed as inhibition of cell proliferation incubated for 4 hrs by MTS assay; type: functional, cell-based; settings: SK-MEL-2, 4 h; outline: as §1
SU-DHL-1 = test: Cytotoxicity against human SU-DHL-1 cells assessed as inhibition of cell proliferation incubated for 4 hrs by MTS assay; type: functional, cell-based; settings: SU-DHL-1, 4 h; outline: as §1
Ramos = test: Cytotoxicity against human Ramos cells assessed as inhibition of cell proliferation incubated for 4 hrs by MTS assay; type: functional, cell-based; outline: as §1
HCT-116 = test: Cytotoxicity against human HCT-116 cells assessed as inhibition of cell proliferation incubated for 4 hrs by MTS assay; type: functional, cell-based; settings: HCT-116, 4 h; outline: as §1
Toledo = test: Cytotoxicity against human Toledo cells assessed as inhibition of cell proliferation incubated for 4 hrs by MTS assay; type: functional, cell-based; outline: as §1
A498 = test: Cytotoxicity against human A498 cells assessed as inhibition of cell proliferation incubated for 4 hrs by MTS assay; type: functional, cell-based; settings: A498, 4 h; outline: as §1
HL60/ADR = test: Cytotoxicity against human HL60/ADR cells assessed as inhibition of cell proliferation incubated for 4 hrs by MTS assay; type: functional, cell-based; outline: as §1
HepG2 = test: Cytotoxicity against human HepG2 cells assessed as inhibition of cell proliferation incubated for 4 hrs by MTS assay; type: functional, cell-based; settings: HepG2, 4 h; outline: as §1
A20 = test: Cytotoxicity against mouse A20 lymphoma cells assessed as inhibition of cell proliferation incubated for 4 hrs by MTT assay; type: functional, cell-based; settings: A20, 4 h
Outline: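 Murine A20 cells cultured in RPMI-1640 with 2 mM L-glutamine, 1.5 g/L sodium bicarbonate, 4.5 g/L glucose, 10 mM HEPES, 1.0 mM sodium pyruvate, 0.05 mM 2-mercaptoethanol and 10% FBS, without antibiotics, at 37 °C, 5% CO2. IC50 from three or more independent measurements, given as mean ± SD.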

[1] = Cytotoxicity against human IGROV(CDDP) cells assessed as inhibition of cell proliferation incubated for 4 hrs by MTS assay; type: functional, cell-based; outline: as §1
Cytochrome P450 2A6 = Cytochrome P450 2A6 (Homo sapiens, UniProt P11509); test: Inhibition of CYP2A6 in human liver microsomes using coumarin as substrate assessed as reduction in substrate hydroxylation incubated for 5 mins in presence of beta-NADPH measured by LC-MS/MS analysis; type: ADME, Microsome
Outline: (§2)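 Pooled human liver microsomes (50 donors) in 100 mM phosphate, pH 7.4, with 2 mM β-NADPH. Protein 0.1 mg/mL (2A6, 2C8, 2C9, 2E1, 3A4) or 0.3 mg/mL (1A2, 2B6, 2C19, 2D6). Test article 0–100 μM final, preincubated ~37 °C 5 or 30 min before isoform-selective substrate. Quenched in methanol with internal standard. Metabolite measured by LC–MS/MS against standard curve. Duplicates, with selective inhibitor positive controls.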

[2] = Ratio of drug concentration in rat blood to plasma measured after 60 mins by LC-MS/MS analysis; type: ADME, cell-free
Outline: (§3)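 Pooled fresh whole blood (≥3 male and 3 female human, beagle dog or rat donors) spiked to 200 ng/mL. Incubated ~37 °C on rotary mixer over 0–120 min. Hematocrit determined. Blood and plasma analysed by LC–MS/MS. Blood/plasma ratio = Cb/C. Cell association = {[C(1 − H)]/Cb} × 100. Values at 60 min, mean of two independent measurements.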

Cytochrome P450 2B6 = Cytochrome P450 2B6 (Homo sapiens, UniProt P20813); test: Inhibition of CYP2B6 in human liver microsomes using bupropion as substrate assessed as reduction in substrate hydroxylation incubated for 5 mins in presence of beta-NADPH measured by LC-MS/MS analysis; type: ADME, Microsome; outline: as §2
Cytochrome P450 2C8 = Cytochrome P450 2C8 (Homo sapiens, UniProt P10632); test: Inhibition of CYP2C8 in human liver microsomes using paclitaxel as substrate assessed as reduction in substrate hydroxylation incubated for 5 mins in presence of beta-NADPH measured by LC-MS/MS analysis; type: ADME, Microsome; outline: as §2
Cytochrome P450 2C19 = Cytochrome P450 2C19 (Homo sapiens, UniProt P33261); test: Inhibition of CYP2C19 in human liver microsomes using (S)-mephenytoin as substrate assessed as reduction in substrate hydroxylation incubated for 5 mins in presence of beta-NADPH measured by LC-MS/MS analysis; type: ADME, Microsome; outline: as §2
[3] = Hemolytic activity in human red blood cells incubated for 1 hr by spectrophotometric microtiter plate reader method; type: toxicity, cell-based, Erythrocyte
[4] = Protein binding in Han Wistar rat plasma assessed as bound fraction at 200 to 1000 ng/ml incubated for 20 hrs in presence of AEBSF by LC-MS/MS analysis; type: ADME, cell-free; settings: dose 200-1000 ng/ml, read-out: PPB
Outline: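 Pooled plasma (human volunteers; Han Wistar rat; Beagle dog) containing AEBSF 1 mg/mL. Spiked to 200, 500 or 1000 ng/mL final, in duplicate. Ultracentrifuged 45 000 rpm, 37 °C, 20 h. Supernatant quantified by LC–MS/MS. % bound = [(C − CS)/C] × 100. Values are upper limits because of residual degradation.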

[5] = Stability in pooled and cryopreserved human hepatocytes assessed as intrinsic clearance measured per 10^6 cells at 1 uM measured for 90 mins by LC-MS/MS analysis; type: ADME, cell-based, Hepatocyte; settings: read-out: CLH
Outline: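 Pooled cryopreserved hepatocytes at 0.5 million cells/mL, incubated at about 37 °C with 1 μM initial peptide. Supernatant after centrifugation analysed by LC–MS/MS (MRM) using a D-Trp7,9,10-substance P internal standard. Peak height was referenced to time zero, and t1/2 = −0.693/slope of ln concentration vs time. Clint = 0.693/t1/2 × Vinc per million cells. Testosterone, midazolam and 4-methylumbelliferone were the positive controls. Duplicates; mean of two experiments.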

Cytochrome P450 3A4 [6] = target: T1, Cytochrome P450 3A4 (Homo sapiens, UniProt P08684); test: Inhibition of CYP3A4 in human liver microsomes using midazolam as substrate assessed as reduction in substrate hydroxylation incubated for 30 mins in presence of beta-NADPH measured by LC-MS/MS analysis; type: ADME, Microsome; outline: as §2
[7] = Drug uptake in human red blood cells at 60 mins by LC-MS/MS analysis; type: ADME, cell-based; settings: erythrocyte, 1 h; outline: as §3
Cytochrome P450 3A4 [8] = target: T1, Cytochrome P450 3A4; test: Inhibition of CYP3A4 in human liver microsomes using testosterone as substrate assessed as reduction in substrate hydroxylation incubated for 5 mins in presence of beta-NADPH measured by LC-MS/MS analysis; type: ADME, Microsome; outline: as §2

T1 sequence (P08684 whole entry): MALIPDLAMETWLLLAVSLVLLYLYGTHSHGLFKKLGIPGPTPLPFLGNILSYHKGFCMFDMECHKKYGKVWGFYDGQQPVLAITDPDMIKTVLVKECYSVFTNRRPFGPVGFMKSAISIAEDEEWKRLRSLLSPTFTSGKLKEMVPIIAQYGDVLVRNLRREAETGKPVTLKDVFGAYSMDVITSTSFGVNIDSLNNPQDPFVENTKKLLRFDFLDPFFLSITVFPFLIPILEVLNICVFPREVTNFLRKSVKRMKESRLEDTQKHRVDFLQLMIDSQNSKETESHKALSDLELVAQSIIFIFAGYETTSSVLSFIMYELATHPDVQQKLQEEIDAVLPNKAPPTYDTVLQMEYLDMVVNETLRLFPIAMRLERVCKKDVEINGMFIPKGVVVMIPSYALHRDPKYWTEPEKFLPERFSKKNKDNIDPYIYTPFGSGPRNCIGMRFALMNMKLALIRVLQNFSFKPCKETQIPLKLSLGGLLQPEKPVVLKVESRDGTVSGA
Sequence of Cytochrome P450 2B6 (P20813 whole entry): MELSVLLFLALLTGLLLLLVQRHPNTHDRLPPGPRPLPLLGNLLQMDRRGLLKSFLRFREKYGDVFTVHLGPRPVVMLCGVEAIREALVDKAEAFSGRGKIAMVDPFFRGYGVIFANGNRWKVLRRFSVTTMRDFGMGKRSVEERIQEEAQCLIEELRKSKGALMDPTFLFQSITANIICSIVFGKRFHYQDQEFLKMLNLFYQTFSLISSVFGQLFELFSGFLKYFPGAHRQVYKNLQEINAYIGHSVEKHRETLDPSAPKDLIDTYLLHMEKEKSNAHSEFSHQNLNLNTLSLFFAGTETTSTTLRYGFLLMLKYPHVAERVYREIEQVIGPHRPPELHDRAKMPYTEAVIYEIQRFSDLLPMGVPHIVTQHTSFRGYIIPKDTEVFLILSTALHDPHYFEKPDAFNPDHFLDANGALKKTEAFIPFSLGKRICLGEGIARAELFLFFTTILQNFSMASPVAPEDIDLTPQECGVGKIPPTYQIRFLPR
Sequence of Cytochrome P450 2C19 (P33261 whole entry): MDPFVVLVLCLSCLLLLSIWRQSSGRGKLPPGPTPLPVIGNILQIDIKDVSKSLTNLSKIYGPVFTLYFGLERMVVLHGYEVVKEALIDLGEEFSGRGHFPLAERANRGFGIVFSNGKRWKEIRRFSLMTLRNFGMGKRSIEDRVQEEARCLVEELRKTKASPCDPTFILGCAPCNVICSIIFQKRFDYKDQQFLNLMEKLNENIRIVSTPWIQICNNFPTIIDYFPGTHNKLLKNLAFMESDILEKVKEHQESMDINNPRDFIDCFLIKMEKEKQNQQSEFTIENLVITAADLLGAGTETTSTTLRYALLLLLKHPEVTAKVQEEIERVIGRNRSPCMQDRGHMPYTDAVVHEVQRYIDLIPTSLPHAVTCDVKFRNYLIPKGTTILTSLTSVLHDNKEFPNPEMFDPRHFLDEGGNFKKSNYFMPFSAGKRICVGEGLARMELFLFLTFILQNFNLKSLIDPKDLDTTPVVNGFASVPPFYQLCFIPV
Sequence of Cytochrome P450 2C8 (P10632 whole entry): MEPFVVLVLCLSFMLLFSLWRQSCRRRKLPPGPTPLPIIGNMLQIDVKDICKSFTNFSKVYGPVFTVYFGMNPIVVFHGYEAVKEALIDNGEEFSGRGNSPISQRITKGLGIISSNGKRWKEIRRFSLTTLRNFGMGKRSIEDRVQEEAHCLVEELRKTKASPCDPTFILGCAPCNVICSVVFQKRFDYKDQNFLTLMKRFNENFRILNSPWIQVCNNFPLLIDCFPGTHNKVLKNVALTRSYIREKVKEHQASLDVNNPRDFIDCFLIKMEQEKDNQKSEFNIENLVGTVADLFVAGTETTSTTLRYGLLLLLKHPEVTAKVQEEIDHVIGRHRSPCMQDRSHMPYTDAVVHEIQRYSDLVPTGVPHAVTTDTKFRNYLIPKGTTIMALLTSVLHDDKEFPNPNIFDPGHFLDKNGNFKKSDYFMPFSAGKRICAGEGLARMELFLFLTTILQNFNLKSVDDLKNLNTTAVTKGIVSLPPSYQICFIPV
Sequence of Cytochrome P450 2A6 (P11509 whole entry, canonical isoform): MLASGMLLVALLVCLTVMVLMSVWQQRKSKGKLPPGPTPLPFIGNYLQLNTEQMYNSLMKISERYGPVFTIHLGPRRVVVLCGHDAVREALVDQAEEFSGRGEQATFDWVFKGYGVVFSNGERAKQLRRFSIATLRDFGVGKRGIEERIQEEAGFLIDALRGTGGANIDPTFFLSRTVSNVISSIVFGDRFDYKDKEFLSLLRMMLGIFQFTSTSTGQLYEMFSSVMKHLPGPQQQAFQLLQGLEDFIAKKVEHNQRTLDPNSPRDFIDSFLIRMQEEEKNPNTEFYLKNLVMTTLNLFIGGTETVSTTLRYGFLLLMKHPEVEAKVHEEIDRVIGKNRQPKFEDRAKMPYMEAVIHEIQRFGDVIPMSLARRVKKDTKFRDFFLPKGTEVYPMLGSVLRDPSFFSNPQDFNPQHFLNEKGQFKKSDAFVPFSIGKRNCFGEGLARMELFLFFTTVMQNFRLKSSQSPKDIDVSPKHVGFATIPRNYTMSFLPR

NCCCC[C@H](NC(=O)[C@H](Cc1c[nH]c2ccccc12)NC(=O)[C@H](Cc1c[nH]c2ccccc12)NC(=O)[C@H](CCCCN)NC(=O)[C@H](CCCCN)NC(=O)[C@H](Cc1c[nH]c2ccccc12)NC(=O)[C@H](Cc1ccc(-c2ccccc2)cc1)NC(=O)[C@H](CCCCN)NC(=O)[C@@H](N)CCCCN)C(N)=O (H-KK[Bip]WKKWWK-NH2)
IC50 (PANC-1): 9.5 µM
IC50 (SK-N-AS): 6 µM
IC50 (SH-SY5Y): 8.8 µM
IC50 (NAMALVA): 6.5 µM
IC50 (SK-MEL-2): 11 µM
IC50 (SU-DHL-1): 5.6 µM
IC50 (Ramos): 3.8 µM
IC50 (HCT-116): 8.6 µM
IC50 (Toledo): 5.4 µM
IC50 (A498): 6.4 µM
IC50 (HL60/ADR): 4.9 µM
IC50 (HepG2): 8.7 µM
IC50 (A20): 8.3 µM
IC50 [1]: 6.6 µM

NCCCC[C@H](NC(=O)[C@H](Cc1c[nH]c2ccccc12)NC(=O)[C@H](Cc1c[nH]c2ccccc12)NC(=O)[C@H](CCCCN)NC(=O)[C@H](CCCCN)NC(=O)[C@H](Cc1c[nH]c2ccccc12)NC(=O)C(Cc1ccc(-c2ccccc2)cc1)NC(=O)[C@H](CCCCN)NC(=O)[C@@H](N)CCCCN)C(N)=O (stereo partly specified) (H-KK[ξBip]WKKWWK-NH2)
IC50 (PANC-1): 10.8 µM
IC50 (SK-N-AS): 6.1 µM
IC50 (SH-SY5Y): 7.8 µM
IC50 (NAMALVA): 8.5 µM
IC50 (SK-MEL-2): 13.4 µM
IC50 (SU-DHL-1): 4.6 µM
IC50 (Ramos): 3.2 µM
IC50 (HCT-116): 7.6 µM
IC50 (Toledo): 5.2 µM
IC50 (A498): 7.9 µM
IC50 (HL60/ADR): 7 µM
IC50 (HepG2): 14.8 µM
IC50 (A20): 13 µM
IC50 [1]: 6.6 µM

N=C(N)NCCC[C@H](NC(=O)[C@H](Cc1c[nH]c2ccccc12)NC(=O)[C@H](Cc1c[nH]c2ccccc12)NC(=O)[C@H](CCCNC(=N)N)NC(=O)[C@H](CCCNC(=N)N)NC(=O)C(NC(=O)[C@H](Cc1c[nH]c2ccccc12)NC(=O)[C@H](CCCNC(=N)N)NC(=O)[C@@H](N)CCCNC(=N)N)C(c1ccccc1)c1ccccc1)C(N)=O (stereo partly specified) (H-RRW[ξDip]RRWWR-NH2)
IC50 (PANC-1): 12.5 µM
IC50 (SK-N-AS): 6.9 µM
IC50 (SH-SY5Y): 5.4 µM
IC50 (NAMALVA): 5.3 µM
IC50 (SK-MEL-2): 10.6 µM
IC50 (SU-DHL-1): 5 µM
IC50 (Ramos): 2.8 µM
IC50 (HCT-116): 4.8 µM
IC50 (Toledo): 3 µM
IC50 (A498): 5.7 µM
IC50 (HL60/ADR): 6 µM
IC50 (HepG2): 16.6 µM
IC50 (A20): 6.7 µM
IC50 [1]: 5.5 µM

NCCCC[C@H](NC(=O)[C@H](Cc1c[nH]c2ccccc12)NC(=O)[C@H](CCCCN)NC(=O)[C@H](CCCCN)NC(=O)C(NC(=O)[C@H](Cc1c[nH]c2ccccc12)NC(=O)[C@H](CCCCN)NC(=O)[C@H](CCCCN)NC(=O)[C@@H](N)Cc1c[nH]c2ccccc12)C(c1ccccc1)c1ccccc1)C(N)=O (stereo partly specified) (H-WKKW[ξDip]KKWK-NH2)
IC50 (PANC-1): 17.1 µM
IC50 (SK-N-AS): 10.4 µM
IC50 (SH-SY5Y): 12.7 µM
IC50 (NAMALVA): 7.1 µM
IC50 (SK-MEL-2): 18.4 µM
IC50 (SU-DHL-1): 7.3 µM
IC50 (Ramos): 5.4 µM
IC50 (HCT-116): 10.3 µM
IC50 (Toledo): 7.7 µM
IC50 (A498): 13.9 µM
IC50 (HL60/ADR): 10.5 µM
IC50 (HepG2): 20.1 µM
IC50 (A20): 16 µM
IC50 [1]: 6.4 µM

NCCCC[C@H](NC(=O)C(NC(=O)[C@H](Cc1c[nH]c2ccccc12)NC(=O)[C@H](CCCCN)NC(=O)[C@H](CCCCN)NC(=O)[C@H](Cc1c[nH]c2ccccc12)NC(=O)[C@H](Cc1c[nH]c2ccccc12)NC(=O)[C@H](CCCCN)NC(=O)[C@@H](N)CCCCN)C(c1ccccc1)c1ccccc1)C(N)=O (stereo partly specified) (H-KKWWKKW[ξDip]K-NH2)
IC50 (Cytochrome P450 2A6): 7 µM
blood plasma ratio at 1 h [2]: 1.03
IC50 (PANC-1): 3.8 µM
IC50 (Cytochrome P450 2B6): 27.7 µM
IC50 (SK-N-AS): 2.5 µM
IC50 (SH-SY5Y): 3.3 µM
IC50 (Cytochrome P450 2C8): 10.2 µM
IC50 (NAMALVA): 3.6 µM
IC50 (SK-MEL-2): 5.2 µM
IC50 (Cytochrome P450 2C19): 23.3 µM
EC50 at 1 h [3]: > 695 µM
IC50 (SU-DHL-1): 2.3 µM
IC50 (Ramos): 1.7 µM
fraction unbound at 20 h [4]: > 0.25
IC50 (HCT-116): 3.4 µM
IC50 (Toledo): 2.3 µM
IC50 (A498): 2.9 µM
IC50 (HL60/ADR): 3 µM
IC50 (HepG2): 6.7 µM
hepatocyte CLint at 1 µM [5]: 22 µL/min/1e6 cells
IC50 (A20): 8.3 µM
IC50 (Cytochrome P450 3A4 [6]): 63.7 µM
IC50 [1]: 3.2 µM
Drug uptake [7]: 27%
IC50 (Cytochrome P450 3A4 [8]): 9.3 µM
